Experiments:
Mus musculus [1] = experiment: Inhibition of […] induced TNF-alpha release in mice upon oral administration; format: functional
[2] = biological target: Mitogen-activated protein kinase 14 (Mus musculus, UniProt P47811); experiment: Inhibition of murine His-Mitogen-activated protein kinase p38 alpha phosphorylation.
Rattus norvegicus [3] = experiment: Percent swelling of joints in rats immunized with Mycobacterium tuberculosis was determined on day 20 after 25 mg/kg peroral administration; format: functional; conditions: route oral
Outline: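 Female Wistar rats immunized with Mycobacterium tuberculosis at day 0 (adjuvant-induced arthritis); oral dosing 25 mg/kg twice daily from day 14 to 20; joint swelling measured on day 20, expressed as % inhibition of swelling.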

[4] = biological target: Mast/stem cell growth factor receptor Kit (Homo sapiens) (UniProt P10721); experiment: Inhibition of human c-Kit kinase; conditions: concentration not given here
[5] = biological target: Proto-oncogene tyrosine-protein kinase Src (Homo sapiens) (UniProt P12931); experiment: Inhibition of human c-Src at 10 uM
[6] = biological target: Cyclin-dependent kinase 1 (Homo sapiens) (UniProt P06493); experiment: Inhibition of human cyclin-dependent kinase 1 at 10 uM
[7] = biological target: T1, Epidermal growth factor receptor (Homo sapiens, UniProt P00533); conditions: 10 uM
[8] = biological target: Fibroblast growth factor receptor (Homo sapiens) (UniProt P22607+P11362+P22455+P21802); experiment: Inhibitory activity against human FGFR at 10 uM; format: protein assay
[9] = biological target: Insulin-like growth factor 1 receptor (Homo sapiens) (UniProt P08069); experiment: Inhibition of human insulin-like growth factor I receptor at 10 uM
Cytochrome P450 2D6 = Cytochrome P450 2D6 (Homo sapiens, UniProt P10635); experiment: Inhibition of human cytochrome P450 2D6; format: ADME
[10] = biological target: Mitogen-activated protein kinase 9 (Homo sapiens, UniProt P45984); experiment: Inhibit of human c-Jun N-terminal kinase 2
[11] = biological target: Prostaglandin G/H synthase 1 (Homo sapiens, UniProt P23219); experiment: Inhibition of human prostaglandin G/H synthase 1
Cytochrome P450 1A2 = biological target: T2, Cytochrome P450 1A2 (Homo sapiens, UniProt P05177); experiment: Inhibition of human cytochrome P450 1A2; format: ADME
T2 sequence (P05177 whole entry): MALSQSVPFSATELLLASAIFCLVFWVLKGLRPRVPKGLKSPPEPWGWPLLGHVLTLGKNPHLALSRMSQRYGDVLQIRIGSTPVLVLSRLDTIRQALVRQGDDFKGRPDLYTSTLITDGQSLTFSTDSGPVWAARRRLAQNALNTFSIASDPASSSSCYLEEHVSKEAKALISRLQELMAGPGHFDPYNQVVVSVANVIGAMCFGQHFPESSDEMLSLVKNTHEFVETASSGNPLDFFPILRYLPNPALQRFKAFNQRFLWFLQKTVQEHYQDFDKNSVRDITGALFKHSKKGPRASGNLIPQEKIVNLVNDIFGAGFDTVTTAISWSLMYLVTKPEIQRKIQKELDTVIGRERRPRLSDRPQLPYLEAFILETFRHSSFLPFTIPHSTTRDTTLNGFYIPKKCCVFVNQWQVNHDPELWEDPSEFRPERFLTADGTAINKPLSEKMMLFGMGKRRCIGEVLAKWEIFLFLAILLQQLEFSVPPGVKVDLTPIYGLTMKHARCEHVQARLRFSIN

Cytochrome P450 3A4 = Cytochrome P450 3A4 (Homo sapiens, UniProt P08684); experiment: Inhibition of human cytochrome P450 3A4; format: ADME
Cytochrome P450 2C9 = Cytochrome P450 2C9 (Homo sapiens, UniProt P11712); experiment: Inhibition of human cytochrome P450 2C9; format: ADME
[12] = Oral bioavailability; format: ADME, organism-based; conditions: rat, in vivo
Outline: (§1)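 Pharmacokinetics were determined in rat. Cmax was measured after a 1 mg/kg oral dose. Oral bioavailability, terminal half-life and steady-state volume of distribution (Vss, L/kg) were reported.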

[13] = Peak plasma concentration at 1 mg/kg peroral administration; format: ADME, organism-based; parameters: dose 1 mg/kg, route oral; conditions: rat, po; outline: as §1
[14] = Volume of distribution in steady state was determined in rat; format: ADME, organism-based; conditions: in vivo, read-out: Vss; outline: as §1
[15] = biological target: T1, Epidermal growth factor receptor; experiment: (§2) Inhibition of human Epidermal growth factor receptor
[16] = biological target: RAF proto-oncogene serine/threonine-protein kinase (Homo sapiens) (UniProt P04049); experiment: Inhibition of human RAF proto-oncogene serine/threonine-protein kinase at 10 uM
[17] = biological target: Hepatocyte growth factor receptor (Homo sapiens, UniProt P08581); experiment: Inhibit of human Met proto-oncogene tyrosine kinase
[18] = biological target: T1, Epidermal growth factor receptor; experiment: as §2; remark: listed apart in the source
Rattus norvegicus [19] = experiment: Dose required to inhibit bovine nasalseptum type II collagen induced arthritis in rats after administration on day 13; format: functional; conditions: 312 h
Mus musculus [20] = experiment: Dose required to inhibit […] induced TNF-alpha release in mice upon oral administration; format: functional

Mitogen-activated protein kinase 14, sequence (P47811 whole entry): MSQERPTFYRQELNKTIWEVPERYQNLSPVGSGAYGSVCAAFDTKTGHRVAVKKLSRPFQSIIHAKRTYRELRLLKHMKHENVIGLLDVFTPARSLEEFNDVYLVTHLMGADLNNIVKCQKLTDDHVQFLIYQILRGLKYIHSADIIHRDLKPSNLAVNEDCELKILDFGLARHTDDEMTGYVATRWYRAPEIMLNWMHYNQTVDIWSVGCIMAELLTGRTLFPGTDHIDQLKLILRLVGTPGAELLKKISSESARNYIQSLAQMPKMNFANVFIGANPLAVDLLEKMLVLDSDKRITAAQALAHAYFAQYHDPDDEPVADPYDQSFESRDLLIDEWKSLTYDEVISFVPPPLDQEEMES
T1 sequence (P00533 whole entry): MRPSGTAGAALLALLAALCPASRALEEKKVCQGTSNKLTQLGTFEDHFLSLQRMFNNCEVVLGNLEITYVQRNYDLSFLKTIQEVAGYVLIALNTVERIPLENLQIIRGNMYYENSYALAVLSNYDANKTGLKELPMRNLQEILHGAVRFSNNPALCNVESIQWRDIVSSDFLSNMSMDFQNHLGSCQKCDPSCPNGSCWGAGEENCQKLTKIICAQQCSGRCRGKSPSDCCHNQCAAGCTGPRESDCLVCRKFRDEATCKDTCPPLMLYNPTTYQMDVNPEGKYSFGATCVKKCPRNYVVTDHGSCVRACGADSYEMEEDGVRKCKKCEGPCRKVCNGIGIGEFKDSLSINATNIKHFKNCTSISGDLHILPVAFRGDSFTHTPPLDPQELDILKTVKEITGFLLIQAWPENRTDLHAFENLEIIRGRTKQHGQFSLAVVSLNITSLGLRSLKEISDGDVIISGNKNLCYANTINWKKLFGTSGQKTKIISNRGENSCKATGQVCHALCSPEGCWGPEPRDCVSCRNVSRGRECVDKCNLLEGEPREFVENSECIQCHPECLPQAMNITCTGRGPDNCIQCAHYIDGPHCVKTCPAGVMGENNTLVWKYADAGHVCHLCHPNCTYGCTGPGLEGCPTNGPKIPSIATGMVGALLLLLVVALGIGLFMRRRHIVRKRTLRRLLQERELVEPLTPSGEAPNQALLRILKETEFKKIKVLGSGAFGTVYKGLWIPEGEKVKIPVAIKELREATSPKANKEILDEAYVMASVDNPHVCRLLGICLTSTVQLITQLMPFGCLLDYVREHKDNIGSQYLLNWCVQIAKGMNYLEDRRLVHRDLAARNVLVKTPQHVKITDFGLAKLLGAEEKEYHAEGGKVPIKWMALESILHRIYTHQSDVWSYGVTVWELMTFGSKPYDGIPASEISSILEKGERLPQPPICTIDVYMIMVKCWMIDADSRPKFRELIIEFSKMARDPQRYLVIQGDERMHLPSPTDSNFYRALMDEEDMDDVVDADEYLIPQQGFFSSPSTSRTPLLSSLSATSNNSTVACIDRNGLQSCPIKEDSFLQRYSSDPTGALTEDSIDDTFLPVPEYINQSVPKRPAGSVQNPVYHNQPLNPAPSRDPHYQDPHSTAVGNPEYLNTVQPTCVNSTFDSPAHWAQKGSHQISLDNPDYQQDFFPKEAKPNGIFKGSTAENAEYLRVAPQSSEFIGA
Mitogen-activated protein kinase 9, sequence (P45984 whole entry): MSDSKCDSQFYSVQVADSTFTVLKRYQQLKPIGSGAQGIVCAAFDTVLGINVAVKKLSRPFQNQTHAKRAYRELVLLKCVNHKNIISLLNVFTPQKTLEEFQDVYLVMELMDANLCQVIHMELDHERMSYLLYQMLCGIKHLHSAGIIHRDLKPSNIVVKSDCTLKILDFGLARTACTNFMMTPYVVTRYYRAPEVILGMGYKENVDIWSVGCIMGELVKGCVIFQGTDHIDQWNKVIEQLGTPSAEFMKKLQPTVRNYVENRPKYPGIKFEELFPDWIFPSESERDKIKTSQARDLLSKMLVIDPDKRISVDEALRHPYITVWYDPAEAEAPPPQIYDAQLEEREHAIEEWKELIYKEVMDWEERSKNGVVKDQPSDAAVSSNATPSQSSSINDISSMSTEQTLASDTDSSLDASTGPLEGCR
Cytochrome P450 2D6, sequence (P10635 whole entry): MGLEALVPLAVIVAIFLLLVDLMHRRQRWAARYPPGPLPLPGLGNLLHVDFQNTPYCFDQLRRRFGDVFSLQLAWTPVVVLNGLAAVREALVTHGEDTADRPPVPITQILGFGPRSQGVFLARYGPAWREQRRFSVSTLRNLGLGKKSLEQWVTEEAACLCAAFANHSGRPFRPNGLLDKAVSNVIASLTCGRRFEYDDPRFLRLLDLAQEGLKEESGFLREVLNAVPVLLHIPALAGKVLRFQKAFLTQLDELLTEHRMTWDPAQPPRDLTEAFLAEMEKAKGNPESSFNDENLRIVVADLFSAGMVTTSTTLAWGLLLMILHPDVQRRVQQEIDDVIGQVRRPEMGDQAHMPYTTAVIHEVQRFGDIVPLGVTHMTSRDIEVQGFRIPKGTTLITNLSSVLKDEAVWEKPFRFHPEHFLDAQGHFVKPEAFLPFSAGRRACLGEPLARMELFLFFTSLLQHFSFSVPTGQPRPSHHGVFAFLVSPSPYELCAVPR
Prostaglandin G/H synthase 1, sequence (P23219 whole entry): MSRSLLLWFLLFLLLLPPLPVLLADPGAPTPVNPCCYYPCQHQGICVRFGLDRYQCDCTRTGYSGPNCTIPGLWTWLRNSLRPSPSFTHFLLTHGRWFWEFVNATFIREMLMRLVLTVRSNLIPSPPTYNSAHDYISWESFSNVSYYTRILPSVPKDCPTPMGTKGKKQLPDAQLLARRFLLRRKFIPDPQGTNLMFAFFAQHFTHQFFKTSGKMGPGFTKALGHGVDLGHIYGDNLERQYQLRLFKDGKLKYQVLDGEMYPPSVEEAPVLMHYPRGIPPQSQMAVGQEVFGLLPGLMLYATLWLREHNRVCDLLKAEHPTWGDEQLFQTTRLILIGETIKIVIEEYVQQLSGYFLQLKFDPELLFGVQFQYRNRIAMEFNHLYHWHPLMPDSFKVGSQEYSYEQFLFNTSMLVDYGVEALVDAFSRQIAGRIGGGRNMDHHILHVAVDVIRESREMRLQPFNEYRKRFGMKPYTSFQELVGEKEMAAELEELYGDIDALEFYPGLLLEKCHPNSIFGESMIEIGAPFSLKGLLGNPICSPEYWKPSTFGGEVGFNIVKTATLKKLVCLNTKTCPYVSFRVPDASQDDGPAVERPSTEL
Cytochrome P450 3A4, sequence (P08684 whole entry): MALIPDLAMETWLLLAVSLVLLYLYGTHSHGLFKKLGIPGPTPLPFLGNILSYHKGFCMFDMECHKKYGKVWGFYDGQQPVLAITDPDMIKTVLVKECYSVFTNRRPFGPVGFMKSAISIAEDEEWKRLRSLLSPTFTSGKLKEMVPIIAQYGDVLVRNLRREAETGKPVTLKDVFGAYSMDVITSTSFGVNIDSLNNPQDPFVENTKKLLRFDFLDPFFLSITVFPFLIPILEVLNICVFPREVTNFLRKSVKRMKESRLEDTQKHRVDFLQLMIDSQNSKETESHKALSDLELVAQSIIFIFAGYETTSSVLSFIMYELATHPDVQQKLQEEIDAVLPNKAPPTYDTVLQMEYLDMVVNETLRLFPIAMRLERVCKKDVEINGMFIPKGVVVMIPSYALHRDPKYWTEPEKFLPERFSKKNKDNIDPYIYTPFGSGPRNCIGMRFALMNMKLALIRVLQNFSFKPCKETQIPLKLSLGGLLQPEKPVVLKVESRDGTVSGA
Proto-oncogene tyrosine-protein kinase Src (Homo sapiens), sequence (P12931 2-536 limits assumed): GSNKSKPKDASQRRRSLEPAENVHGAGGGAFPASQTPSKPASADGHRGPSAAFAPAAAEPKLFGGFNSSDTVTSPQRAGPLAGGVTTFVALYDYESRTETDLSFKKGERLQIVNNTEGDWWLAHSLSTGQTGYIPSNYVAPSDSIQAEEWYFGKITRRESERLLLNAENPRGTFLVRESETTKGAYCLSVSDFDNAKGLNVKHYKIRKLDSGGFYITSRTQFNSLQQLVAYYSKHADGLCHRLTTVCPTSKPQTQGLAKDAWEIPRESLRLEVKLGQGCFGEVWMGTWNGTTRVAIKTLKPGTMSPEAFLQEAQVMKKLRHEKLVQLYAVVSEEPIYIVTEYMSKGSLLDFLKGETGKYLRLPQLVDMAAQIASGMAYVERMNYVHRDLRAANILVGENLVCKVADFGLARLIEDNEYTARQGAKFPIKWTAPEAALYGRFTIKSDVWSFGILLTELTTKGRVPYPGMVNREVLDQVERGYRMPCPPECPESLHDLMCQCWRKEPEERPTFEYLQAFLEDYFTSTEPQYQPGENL
Cytochrome P450 2C9, sequence (P11712 whole entry): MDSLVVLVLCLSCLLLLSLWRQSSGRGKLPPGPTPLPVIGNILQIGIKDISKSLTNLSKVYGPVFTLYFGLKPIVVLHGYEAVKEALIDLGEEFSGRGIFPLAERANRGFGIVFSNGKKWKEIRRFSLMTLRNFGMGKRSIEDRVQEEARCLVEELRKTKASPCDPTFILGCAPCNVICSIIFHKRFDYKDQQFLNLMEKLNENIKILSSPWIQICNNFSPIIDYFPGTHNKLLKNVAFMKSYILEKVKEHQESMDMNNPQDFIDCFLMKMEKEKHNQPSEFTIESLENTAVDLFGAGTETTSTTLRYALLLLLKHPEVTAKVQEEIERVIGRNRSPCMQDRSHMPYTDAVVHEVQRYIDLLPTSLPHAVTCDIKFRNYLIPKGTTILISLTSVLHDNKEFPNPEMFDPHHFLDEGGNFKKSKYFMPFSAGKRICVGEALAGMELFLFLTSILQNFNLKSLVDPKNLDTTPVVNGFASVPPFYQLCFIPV
Cyclin-dependent kinase 1 (Homo sapiens), sequence (P06493 whole entry, looked up): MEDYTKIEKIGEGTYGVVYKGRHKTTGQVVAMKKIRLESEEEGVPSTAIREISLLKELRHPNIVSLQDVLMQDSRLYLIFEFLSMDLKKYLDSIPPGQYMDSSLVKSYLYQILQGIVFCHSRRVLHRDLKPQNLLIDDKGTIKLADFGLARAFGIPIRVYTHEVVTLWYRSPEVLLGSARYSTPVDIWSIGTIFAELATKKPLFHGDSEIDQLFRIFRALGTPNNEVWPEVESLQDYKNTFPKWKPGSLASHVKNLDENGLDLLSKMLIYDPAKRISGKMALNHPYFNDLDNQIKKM

Row | SMILES | Inhibition (Mus musculus [1]) [%] | IC50 [2] [µM] | Swelling (Rattus norvegicus [3]) [%] | also measured
1 | Cc1nc2cc(C(=O)c3ccc(Nc4ccc(F)cc4F)cc3)c(Cl)cc2[nH]1 | 93 | 0.7 | 46 | 
2 | Cc1nc2cc(C(=O)c3ccc(Nc4ccc(F)cc4F)nc3)c(Cl)cc2[nH]1 | 91 | 8 | 40 | 
3 | CC(C)(N)C#Cc1ccc(Cl)c(C(=O)c2ccc(Nc3ccc(F)cc3F)nc2)c1 | 50 | 19 | 36 | 
4 | COc1cc2[nH]c(C)nc2cc1C(=O)c1ccc(Nc2ccc(F)cc2F)cc1 | 90 |  | 50 | inhibition [4]: 0%; inhibition [5]: 0%; inhibition [6]: 0%; inhibition [7]: -10%; inhibition [8]: 0%; inhibition [9]: 0%
5 | COc1ccc(/C=C/C2(O)CCN(C)CC2)cc1C(=O)c1ccc(Nc2ccc(F)cc2F)cc1 | 68 | 1 | 47 | 
6 | COc1cc2nc(C)[nH]c2cc1C(=O)c1ccc(Nc2ccc(F)cc2F)cc1 |  | 5 |  | IC50 (Cytochrome P450 2D6): > 2 µM; IC50 [10]: > 10 µM; IC50 [11]: > 80 µM; IC50 (Cytochrome P450 1A2): > 2 µM; IC50 (Cytochrome P450 3A4): > 2 µM; IC50 (Cytochrome P450 2C9): > 2 µM
7 | COc1ccc(C#CC(C)(C)N)cc1C(=O)c1ccc(Nc2ccc(F)cc2F)cc1 | 95 | 14 | 51 | IC50 (Cytochrome P450 2D6): > 2 µM; IC50 [10]: > 10 µM; bioavailability [12]: 46%; IC50 [11]: > 80 µM; Cmax [13]: 59 nM; Vd [14]: 9 L/kg; IC50 (Cytochrome P450 1A2): > 2 µM; IC50 (Cytochrome P450 3A4): > 2 µM; IC50 [15]: 4.4 µM; inhibition [5]: -10%; IC50 (Cytochrome P450 2C9): > 2 µM; inhibition [16]: 0%; IC50 [17]: 1.5 µM; IC50 [18]: 8.8 µM; inhibition [9]: 0%
8 | COc1ccc(CCC(C)(C)N)cc1C(=O)c1ccc(Nc2ccc(F)cc2F)cc1 | 0 | 113 |  | 
9 | O=C(c1ccc(Nc2ccc(F)cc2F)cc1)c1ccccc1Cl | 6 | 11 |  | 
10 | O=C(c1ccc(Nc2ccc(F)cc2F)nc1)c1ccccc1Cl |  | 101 |  | 
11 | COc1ccc(C#CC(C)(C)N)cc1C(=O)c1ccc(Nc2ccc(F)cc2F)nc1 | 91 | 8 | 52 | 
12 | COc1ccccc1C(=O)c1ccc(Nc2ccc(F)cc2F)cc1 | 0 | 38 |  | 
13 | COc1cc2[nH]c(C)nc2cc1C(=O)c1ccc(Nc2ccc(F)cc2F)nc1 | 57 | 21 | 70 | bioavailability [12]: 54%; Cmax [13]: 607 nM; Vd [14]: 1.1 L/kg; ED50 (Rattus norvegicus [19]): 8.6 mg/kg
14 | CC(C)(N)CCc1ccc(Cl)c(C(=O)c2ccc(Nc3ccc(F)cc3F)nc2)c1 |  | 160 |  | 
15 | COc1ccc(C#CC(C)(C)O)cc1C(=O)c1ccc(Nc2ccc(F)cc2F)nc1 | 88 | 54 | 23 | ED50 (Mus musculus [20]): 23 mg/kg
16 | COc1ccc(CCC2(O)CCN(C)CC2)cc1C(=O)c1ccc(Nc2ccc(F)cc2F)cc1 | 0 | 51 |  | 
17 | COc1ccc(CCC(C)(C)O)cc1C(=O)c1ccc(Nc2ccc(F)cc2F)nc1 |  | 479 |  | 
18 | CC(C)(N)C#Cc1ccc(Cl)c(C(=O)c2ccc(Nc3ccc(F)cc3F)cc2)c1 | 85 | 6 |  | 
19 | O=C(c1ccc(Nc2ccc(F)cc2F)nc1)c1cc(Br)ccc1Cl |  | 300 |  | 
